Results as given in ChEMBL document CHEMBL1141449, “Diterpenes, sesquiterpenes, and a C15-acetogenin from the marine red alga Laurencia mariannensis” (2007).
The source made the active and inactive calls. No cut-off for these calls is given here.

How the values were obtained:
Candida albicans = test: Antifungal activity against Candida albicans by standard agar diffusion test; format: functional, organism-based
Outline: (§1)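 Agar diffusion assay following a cited standard method. Read-out is the diameter of the growth-inhibition zone, in mm.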

Aspergillus niger = test: Antifungal activity against Aspergillus niger by standard agar diffusion test; format: functional, organism-based; outline: as §1
Escherichia coli = test: Antibacterial activity against Escherichia coli by standard agar diffusion test; format: functional; outline: as §1
Staphylococcus aureus = test: Antibacterial activity against Staphylococcus aureus by standard agar diffusion test; format: functional; outline: as §1

SMILES | Activity (Candida albicans) | Activity (Aspergillus niger) | inhibition zone (IZ) (Escherichia coli) [mm] | inhibition zone (IZ) (Staphylococcus aureus) [mm]
C=C[C@]1(C)CC[C@H]2C(C)=CC[C@@H](C)[C@]2(C)O1 | inactive | inactive | – | –
CC/C(Br)=C/C=C\C1=C(Br)[C@H]2O[C@H](C=C=CBr)C[C@H]2O1 [LAURENMARIALLENE] | inactive | inactive | 7 | –
C=C1CC[C@H](Br)C(C)(C)[C@]12CC[C@@]1(C)[C@H](C2)[C@](C)(O)[C@H](O)C[C@@H]1Br | inactive | inactive | 6.5 | 6.5
C=C1CC[C@H](Br)C(C)(C)[C@@]12CCC(C)=C(Cl)C2 | inactive | inactive | – | –
